Converted amounts (≈) assume the structure as drawn.
Columns and labels:
NDEA-induced HCC [1] = test: NDEA-induced HCC model: body weight, liver weight, tumor incidence; assay type: in vivo, Wistar albino rats
In short: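 NDEA-induced HCC in male Wistar albino rats (six weeks old, 80–120 g, n=8/group): 100 mg/kg i.p. weekly for 6 weeks. Then free or PLGA-nanoparticle test compound was given at 50 or 100 mg/kg orally, or 5-FU 10 mg/kg i.p., for 15 days; controls got 0.25% CMC 2 mL/kg. Body weight was taken on the first and last days as % gain. Livers were weighed; nodule number and % incidence were counted.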

NDEA-induced HCC [2] = test: NDEA-induced HCC model: oxidative stress parameters in liver tissue; assay type: in vivo, Wistar albino rats
In short: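 Rats were male Wistar albino (80–120 g, n=8/group) given NDEA 100 mg/kg i.p. weekly for 6 weeks. They then received free or PLGA-nanoparticle test compound at 50 or 100 mg/kg orally, or 5-FU 10 mg/kg i.p., for 15 days. Livers were excised, rinsed in ice-cold saline and stored at −80°C. CAT, SOD, GSH, protein carbonyl and TBARS were assayed in liver tissue.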

NDEA-induced HCC [3] = test: NDEA-induced HCC model: histopathology; assay type: in vivo, Wistar albino rats; conditions: NDEA rats; 50 and 100 mg/kg orally for 15 days
[4] = In vivo oral pharmacokinetic study, plasma HPLC; set-up: species or system albino Wistar rats
In short: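 Albino Wistar rats received free or PLGA-nanoparticle test compound orally at 100 mg/kg. […] was mixed 1:1 with ACN, vortexed, spun, dried at 40°C and reconstituted in ACN. Assay was RP-C18 HPLC (ACN:H2O 9:1, 1 mL/min, 40°C, 230 nm); calibrants 0.01–50.0 µg/mL.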

[5] = test system: IL-2, IL-6, IL-10 and IL-1β; assay type: in vivo, Wistar albino rats; conditions: NDEA rats, ELISA; 50 and 100 mg/kg orally for 15 days
In short: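 Male Wistar albino rats (six weeks old, 80–120 g, n=8/group) got NDEA 100 mg/kg i.p. weekly for 6 weeks. Free or PLGA-nanoparticle test compound followed at 50 or 100 mg/kg orally for 15 days (5-FU 10 mg/kg i.p.; vehicle 0.25% CMC). Excised livers were rinsed in ice-cold saline and kept at −80°C. Hepatic IL-2, IL-6, IL-10 and IL-1β were measured by kit ELISA; mean ± SD.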

caspase-3 and -8 = test: NDEA-induced HCC model: ELISA of caspase-3 and -8 in liver; assay type: in vivo, Wistar albino rats; conditions: NDEA rats; 50 and 100 mg/kg orally for 15 days
NDEA-induced HCC [6] = test: NDEA-induced HCC model: catabolic by-products; assay type: in vivo, Wistar albino rats; conditions: NDEA rats; 50 and 100 mg/kg orally for 15 days
HepG2 cells = test: Sulforhodamine B; assay type: cell-based; conditions: Homo sapiens, HepG2, 48 h
caspase-3 and -8 genes = test: NDEA-induced HCC model: qRT-PCR of caspase-3 and -8 mRNA in liver tissue; assay type: in vivo, Wistar albino rats; conditions: NDEA rats, 50 and 100 mg/kg orally for 15 days
[7] = NDEA + 5-FU 10 mg/kg i.p. for 15 days
[8] = NDEA + 50 mg/kg orally for 15 days
[9] = NDEA + 100 mg/kg orally for 15 days
[10] = albino Wistar, rat, po, 100 mg/kg
[11] = oral 100 mg/kg, albino Wistar rats

O=c1[nH]cc(F)c(=O)[nH]1 [Batch 5-FU, 5-fluorouracil, reference compound]
Final day body weight (NDEA-induced HCC [1]; [7]): 125.00 ± 3.15 g | Liver weight (NDEA-induced HCC [1]; [7]): 10.43 ± 1.71 g | Tumor incidence no (NDEA-induced HCC [1]; [7]): 6.00±0.83 | Weight variation (NDEA-induced HCC [1]; [7]): 10.00 ± 1.26 g | CAT (NDEA-induced HCC [2]; [7]): 8.41±0.68 nM of H2O2/min/µg of protein | GSH (NDEA-induced HCC [2]; [7]): 5.04±0.61 mM/mg of protein | ProC (NDEA-induced HCC [2]; [7]): 0.69±0.03 µM/µg of protein | SOD (NDEA-induced HCC [2]; [7]): 0.24±0.09 U/µg of protein | TBARS (NDEA-induced HCC [2]; [7]): 0.09±0.01 nM of MDA/mg of protein

C=C(C)[C@@H]1CC[C@]2(C(=O)O)CC[C@]3(C)[C@H](CC[C@@H]4[C@@]5(C)CC[C@H](O)C(C)(C)[C@@H]5CC[C@]43C)[C@@H]12 [B, Betulinic acid]
Final day body weight (NDEA-induced HCC [1]; [8]): 132.00 ± 4.25 g | Liver weight (NDEA-induced HCC [1]; [8]): 12.78 ± 0.73 g | Tumor incidence no (NDEA-induced HCC [1]; [8]): 19.00±0.97 | Weight variation (NDEA-induced HCC [1]; [8]): 11.00 ± 1.82 g | Final day body weight (NDEA-induced HCC [1]; [9]): 130.00 ± 2.12 g | Liver weight (NDEA-induced HCC [1]; [9]): 12.03 ± 1.25 g | Tumor incidence no (NDEA-induced HCC [1]; [9]): 14.00±1.01 | Weight variation (NDEA-induced HCC [1]; [9]): 12.00 ± 2.93 g | Histological changes in liver tissue, H&E (in words) (NDEA-induced HCC [3]): marked improvement in gross microscopic appearance of hepatic tissue | AUC [4, 10]: 134 µg·h/mL | AUC(0-inf) [4, 10]: 134 ± 35.7 µg·h/mL | Cmax [4, 10]: 10300 ± 450 ng/mL | MRT [4, 10]: 12.9 ± 1.35 h | Tmax [4, 10]: 4 h | half-life [4, 10]: 10.7 h | AUMC [4, 11]: 1,724.12 µg·h^2/mL | CL [4, 11]: 0.007 h | Inflammatory cytokines IL-2, IL-6, IL-10, IL-1β (in words) [5]: decreased to a certain extent | Caspase-3 and -8 levels in liver, ELISA (in words) (caspase-3 and -8): ability to elevate the reduced levels of caspase-3 and -8 | Catabolic pigments bilirubin and biliverdin in liver tissue (in words) (NDEA-induced HCC [6]): significant (p<0.001) normalization | GI50 (HepG2 cells): 10 µg/mL (≈ 21.9 µM) | Caspase-3 and -8 gene expression, qRT-PCR (in words) (caspase-3 and -8 genes): significantly elevated (p<0.001) the reduced levels of caspase-3 and -8 | CAT (NDEA-induced HCC [2]; [8]): 5.75±0.27 nM of H2O2/min/µg of protein | GSH (NDEA-induced HCC [2]; [8]): 3.25±0.65 mM/mg of protein | ProC (NDEA-induced HCC [2]; [8]): 0.91±0.02 µM/µg of protein | SOD (NDEA-induced HCC [2]; [8]): 0.19±0.07 U/µg of protein | TBARS (NDEA-induced HCC [2]; [8]): 0.13±0.05 nM of MDA/mg of protein | CAT (NDEA-induced HCC [2]; [9]): 6.81±0.73 nM of H2O2/min/µg of protein | GSH (NDEA-induced HCC [2]; [9]): 3.50±0.32 mM/mg of protein | ProC (NDEA-induced HCC [2]; [9]): 0.76±0.02 µM/µg of protein | SOD (NDEA-induced HCC [2]; [9]): 0.21±0.05 U/µg of protein | TBARS (NDEA-induced HCC [2]; [9]): 0.11±0.04 nM of MDA/mg of protein
